High-throughput results: PubChem BioAssay, Broad Institute
Rows were chosen to be rich in hits. Some 3.3% of all compounds tested hit in one or more screens of this group.
FGF22 binding = binders of recombinant human FGF22 by thermal shift | SYPRO orange fluorescence; percent of sucrose octasulfate shift, DMSO zero | actives 1.5% (n = 340,000) | Q9HCT0 | activity (Tm shift, normalised), % at 9.99 µM | AID 651658;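 active = mean Tm shift, scaled 0 neutral to 100 positive control, at about 1.3% or above, every replicate too, limit read from the data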
DENV2 CPE rescue = DENV2-induced cell death inhibition. DENV2-infected cells, cytopathic effect rescue, plate reader. CPE inhibition, % at 9.99 µM. actives 1.7% (n = 350,000). AID 651640; in the data active = CPE inhibition above about 20%, passing the limit was not always enough; tested in BHK-21 cells
E-selectin induc = E-selectin induction on HUVECs. actives 0.37% (n = 260,000). HUVEC E-selectin immunofluorescence imaging; normalized: neutral wells 0, TNF-alpha wells 100. activation, % at 7.58 µM;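 active = mean E-selectin-positive cell signal at least 10% of the positive control, reached in at least 60% of replicates, without over 20% cell loss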
Target sequence (P16581 whole entry, looked up): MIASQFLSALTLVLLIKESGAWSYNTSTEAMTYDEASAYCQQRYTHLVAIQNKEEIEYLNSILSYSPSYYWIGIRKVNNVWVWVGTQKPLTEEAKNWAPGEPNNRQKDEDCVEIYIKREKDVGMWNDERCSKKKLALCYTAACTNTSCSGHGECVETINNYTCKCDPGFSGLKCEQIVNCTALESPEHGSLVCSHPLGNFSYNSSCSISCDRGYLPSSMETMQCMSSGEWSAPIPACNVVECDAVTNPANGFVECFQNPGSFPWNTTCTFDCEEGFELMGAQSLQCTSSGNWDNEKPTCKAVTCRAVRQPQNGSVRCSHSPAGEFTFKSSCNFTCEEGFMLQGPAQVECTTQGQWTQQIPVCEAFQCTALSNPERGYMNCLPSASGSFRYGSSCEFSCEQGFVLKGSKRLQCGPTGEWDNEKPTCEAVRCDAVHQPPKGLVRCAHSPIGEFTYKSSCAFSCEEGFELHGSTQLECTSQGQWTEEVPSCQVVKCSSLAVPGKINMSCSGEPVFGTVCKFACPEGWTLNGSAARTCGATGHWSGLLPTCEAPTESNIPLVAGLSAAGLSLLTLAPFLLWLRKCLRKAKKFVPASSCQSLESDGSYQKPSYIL
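material = human umbilical vein endothelial cells (HUVEC), E-selectin induction | quantity = 3,000 cells/well | medium = EGM-2 growth medium on 0.1% gelatin-coated wells | technique = immunofluorescence imaging | read-out basis = % PE-positive cells | control set = TNF-alpha positive control, DMSO neutral control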
PglD inh = blocks C. jejuni PglD acetyltransferase activity; purified PglD enzyme, DTNB colorimetric CoA detection; inhibition, % at 12.5 µM; actives 0.098% (n = 360,000); AID 602405; in the data active = inhibition above about 16%, passing the limit was not always enough
C2C12 statin = suppression of simvastatin myotoxicity; C2C12 myotubes + simvastatin, ATP luminescence, 48 h; scaled: DMSO 0, geranylgeraniol control 100; rescue of ATP level, % at 7.49 µM; actives 0.78% (n = 330,000);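 active = mean ATP rescue above about 67%, or every replicate alone reaching that limit, limit read from the data, passing the limit was not always enough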;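 note: myotubes were challenged with 10 µM simvastatin during compound exposure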
Xi reactivation = activators of X-chromosome reactivation in mouse fibroblasts. XiGFP mouse fibroblasts, % GFP-positive cells imaging, 3 d; cells co-treated with 5-aza-dC sensitizer; scaled so ellipticine positive control = 100%. activation, % at 7.58 µM. actives 0.055% (n = 360,000). AID 743238;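 active = mean normalized replicate activation at least 10% and every replicate at or above 10%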
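System: 68-5-11 XiGFP fibroblast line | Buffer or medium: DMEM containing 5-aza-dC | Compound: Single point | Times: Compounds 3 days, fix/stain 15 min at room temperature | Benchmarks: Positive control ellipticine, 6 µM final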
Hits are given with their value; – = inactive; ? = inconclusive; · = no result given; ! = a repeat was not active.

SMILES	FGF22 binding	DENV2 CPE rescue	E-selectin induc	PglD inh	C2C12 statin	Xi reactivation
C=CCC[C@@H](Cc1ccc(F)cc1)C(=O)OC[C@@H](NC(=O)[C@@H](CC=C)CC(=O)N[C@H](CO)Cc1ccccc1)C(C)(C)C	–	24.9	–	–	–	–
C[C@H]1CN([C@@H](C)CO)C(=O)c2cc(NC(=O)CCCCCC(=O)Nc3ccccc3N)ccc2O[C@H]1CN(C)C(=O)Nc1ccc(F)cc1	–	35	44	·	·	–
O=C(Nc1ccc(Br)cc1F)C1CCN(c2nnc(-n3cccc3)s2)CC1	–	26	·	–	–	–
C[C@@H]1CN([C@H](C)CO)C(=O)c2cc(NS(=O)(=O)c3ccccc3)ccc2O[C@@H](C)CCCCO[C@@H]1CN(C)S(=O)(=O)c1cccs1	·	?	·	–	·	–
COc1ccc(NC(=S)NCCc2ccc(S(N)(=O)=O)cc2)c(OC)c1	–	–	·	·	–	–
COc1ccc2c3c(n(C)c2c1)[C@@H](CO)N(C(=O)Nc1ccc(F)cc1)CC31CN(C(=O)NC2CCCC2)C1	–	–	–	·	·	–
CCOc1ccc(NC(=O)c2nn(C)c(C(=O)Nc3ccc(OCC)cc3)c2[N+](=O)[O-])cc1	–	34.3	–	–	–	–
COc1ccc(-c2c[n+](CC(=O)OC3CC(C)CCC3C(C)C)c3n2CCC3)cc1 (stereo not given)	43.3	–	–	–	–	–
O=C1CCN(CCCN2CCC(=O)NC2=S)C(=S)N1	44	–	–	–	–	–
Cc1noc(C)c1S(=O)(=O)N1CCC(C(=O)N2CCN(c3ccccc3Cl)CC2)CC1	·	·	·	–	137.0	·
CCOC(=O)c1cc2ccc(OC)c(OC)c2c(=O)s1	·	·	·	·	116	·
OC[C@H]1[C@H](c2ccc(-c3ccc(F)cc3)cc2)[C@@H]2CN(Cc3ccncc3)CCCCN12	–	44	–	–	–	–
COc1cccc(-c2ccc(C3[C@@H]4CN(S(=O)(=O)c5ccccc5C)C[C@H]3N4)cc2)c1 (stereo not given in full)	·	–	–	·	·	–
C[C@H]1CN(C)C(=O)c2cc(N(C)C)ccc2O[C@H]1CN(C)S(C)(=O)=O	·	·	·	·	·	–
COc1ccc(C(=O)Cc2ccccc2C(=O)O)cc1	–	–	–	·	·	–
O=C(C[C@@H]1C[C@@H]2c3cc(NC(=O)c4ccc5c(c4)OCO5)ccc3O[C@@H]2[C@@H](CO)O1)NC1CCCC1	–	34	–	–	–	–
COC(=O)c1ccc(CNC(=O)c2ccc(OC)c(S(=O)(=O)NC3CCCC3)c2)cc1	–	–	98.6	–	–	–
CCOC(=O)C1=C[C@@H](c2ccccc2)N(S(=O)(=O)c2ccc(C)cc2)[C@H]1c1cccc(Cl)c1	–	30	–	–	–	–
CO[C@H]1CN(C)C(=O)c2ccc(NC(=O)Nc3cccc(F)c3)cc2OC[C@@H](C)N(C(=O)C2CC2)C[C@H]1C	·	·	–	·	–	–
O=C(C[C@H]1C[C@H]2c3cc(NS(=O)(=O)c4ccc(F)cc4)ccc3O[C@H]2[C@H](CO)O1)NCc1ccccn1	·	·	·	·	·	–
C[C@@H]1CCCCO[C@@H](CN(C)C(=O)Nc2ccccc2)[C@@H](C)CN([C@@H](C)CO)C(=O)c2cc(NS(=O)(=O)c3ccc(Cl)cc3)ccc2O1	–	–	·	–	·	–
C[C@@H]1CCCCO[C@H](CN(C)C(=O)CCC(F)(F)F)[C@H](C)CN([C@@H](C)CO)C(=O)c2cc(NC(=O)c3ccccc3)ccc2O1	–	–	–	–	·	–
C/C=C/c1ccc([C@@H]2[C@@H](CO)N3C(=O)CN(C(=O)c4cnccn4)C[C@@H]23)cc1	·	59	–	·	·	–
O=C(CN(Cc1ccccc1C(F)(F)F)C(=O)CNC(=O)c1ccco1)NC1CCCC1	·	·	·	–	113	·
COc1cccc(CNC(=O)c2ccc(OC)c(S(=O)(=O)NC3CCCC3)c2)c1	–	–	–	–	–	–
SMILES	FGF22 binding	DENV2 CPE rescue	E-selectin induc	PglD inh	C2C12 statin	Xi reactivation
CCOc1ccc(-n2c(SCC(N)=O)nnc2-c2cccnc2)cc1	–	23	–	·	·	–
C[C@H](CO)N1C[C@H](C)[C@H](CN(C)S(=O)(=O)c2ccccc2)OCCCC[C@H](C)Oc2ccc(NC(=O)Nc3ccc(F)cc3)cc2C1=O	–	22	–	–	·	–
CC(=O)c1ccc(N=C2SCCCN2C(=O)C2CCCC2)cc1	43	–	–	·	·	–
C#Cc1ccc([C@@H]2C=C(C(=O)NCc3nc4ccccc4[nH]3)O[C@H](OCC)[C@H]2CCCO)cc1	–	22!	–	–	–	–
CCCCCCCCCCCCCCCC(=O)NCCO	–	–	–	–	–	–
C[C@@H]1CN([C@H](C)CO)C(=O)Cc2cc(NC(=O)Cc3cn(C)c4ccccc34)ccc2O[C@H]1CN(C)Cc1ccccc1	–	–	–	–	–	–
C[C@@H]1CN([C@@H](C)CO)C(=O)c2cccc(NS(=O)(=O)c3cccs3)c2O[C@@H]1CN(C)C(=O)NC1CCCCC1	–	–	–	–	–	–
Cc1cc2c(c(=O)n1Cc1cccnc1)C(c1ccc(F)cc1)C(C#N)=C(N)O2 (stereo not given)	·	·	·	·	110	·
C[C@H](CO)N1C[C@H](C)[C@@H](CN(C)C(=O)C2CC2)OCc2cnnn2CCCC1=O	–	49!	–	–	–	–
O=C(CC1C[C@H](C(=O)N2CCCCC2)[C@@]2(CCc3ccccc3)c3[nH]c4ccccc4c3CCN2C1=O)NCc1cccc(C(F)(F)F)c1 (stereo not given in full)	–	–	·	–	–	–
O=C(C[C@@H]1C[C@H]2c3cc(NC(=O)c4ccc5c(c4)OCO5)ccc3O[C@H]2[C@H](CO)O1)NC1CCCC1	–	–	–	–	–	–
Cc1ccc(NC(=O)CN(C)C(=O)COc2ccc(C(=O)c3ccc(F)cc3)cc2)cc1	44	–	·	·	·	–
COc1ccc(OCC(=O)Nc2nnc(S(=O)(=O)N3CCCCCC3)s2)cc1	–	–	–	–	112.6	–
O=C(C1CCCCC1)N1CC[C@@H]2[C@H]1c1cc(C#Cc3ccc(F)cc3)ccc1N[C@@H]2CO	–	–	–	–	–	–
C=CCNC(=S)NC(CC(=O)OC)c1ccc2c(c1)OCO2 (stereo not given)	43	?	–	·	·	–
CO[C@H]1CN(C)C(=O)c2cc(NS(C)(=O)=O)ccc2OC[C@@H](C)N(C(=O)c2ccc3c(c2)OCO3)C[C@@H]1C	–	–	–	–	–	–
CCOC(=O)c1nn(-c2ccc3ccccc3c2)cc1O	–	–	–	–	–	17
